Rce1 inhib = inhibitors of yeast Ras-converting enzyme | Q03530 | yeast membranes, quenched prenylated peptide cleavage fluorescence | calls only | 290,000 tested, 0.27% active;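 active = fall in fluorescence gain of 50% or more versus controls, with final raw signal at or below 3038400; inconclusive = same 50% fall but final raw signal above 3038400; inactive = fall in fluorescence gain under 50%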;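 note: plate controls were neutral control wells for no effect and wells lacking membranes for full effect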
STK33 kinase inh = human STK33 kinase inhibition. Q9BYT3. purified STK33, MBP phosphorylation, ADP-Glo luminescence. inhibition, % at 10 µM. 320,000 tested, 0.073% active;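 active = inhibition at or above 25%, using the most active replicate where run in duplicate; inactive = inhibition below 25%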
GSK3A inh = inhibitors of human GSK-3 alpha kinase. 320,000 tested, 0.1% active. ADP-Glo luminescence, 60 min. inhibition, % at 10 µM. P49840;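 active = more than half of replicates show inhibition above 20%; inconclusive = some but at most half of replicates above 20% inhibition; inactive = no replicate shows inhibition above 20%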;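 note: GST-tagged GSK-3 alpha with peptide substrate and 25 µM ATP; 0% = DMSO neutral wells and 100% = GW8510 positive control wells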
AI-2 QS modul = Vibrio harveyi AI-2 quorum sensing modulation; Vibrio harveyi JMH597 AI-2 luminescence/OD600 ratio, 9 h; hits give low values; strain lacks LuxN and CqsS sensors; 0 = neutral-control median; activity change, % at 7.5 µM; 300,000 tested, 0.4% active; AID 2094; in the data active = activity change below about -75%, passing the limit was not always enough; inconclusive = no clear call, values can overlap the other calls;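 note: luminescence divided by OD600 gain over 9 h not by final OD600 alone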
DYRK1A inh = blocks rat Dyrk1A kinase activity | Q63470 | ADP-Glo luminescence, NFATc1 peptide | inhibition, % at 12.5 µM | 310,000 tested, 0.43% active; in the data active = inhibition above about 50%;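 note: plate controls were vehicle with enzyme for no effect and no enzyme for full effect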
GSK3beta inhib = human GSK3beta kinase inhibition; GST-GSK3beta kinase, ADP-Glo luminescence, 60 min; hits give low values; activity score (negative = inhibition), % at 10 µM; 300,000 tested, 0.038% active; AID 2097;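 active = more than half of replicate wells score below -50%, meaning over 50% inhibition versus plate controls; inconclusive = some replicates but at most half score below -50%; inactive = no replicate scores below -50%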;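 note: 0% = median DMSO wells and -100% = median GW8510 positive control wells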
Target sequence (P49841 whole entry, looked up): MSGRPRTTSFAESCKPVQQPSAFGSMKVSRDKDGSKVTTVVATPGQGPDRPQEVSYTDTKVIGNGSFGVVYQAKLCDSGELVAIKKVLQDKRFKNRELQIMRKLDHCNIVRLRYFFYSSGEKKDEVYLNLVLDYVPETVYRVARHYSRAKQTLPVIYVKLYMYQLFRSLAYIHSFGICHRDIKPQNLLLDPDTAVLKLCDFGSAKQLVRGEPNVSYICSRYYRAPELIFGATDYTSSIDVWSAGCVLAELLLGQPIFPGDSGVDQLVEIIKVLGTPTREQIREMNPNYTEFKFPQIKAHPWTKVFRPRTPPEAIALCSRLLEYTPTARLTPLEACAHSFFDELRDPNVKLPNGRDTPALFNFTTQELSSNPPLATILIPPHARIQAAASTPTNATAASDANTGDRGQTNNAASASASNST
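Test system: GST-tagged human GSK3beta kinase, cell-free; evaluation: activity score scaled between in-plate DMSO and GW8510 controls; measured by: ADP-Glo luminescence; incubation: 60 min reaction, RT; benchmarks: DMSO and 20 µM GW8510; reagent: peptide substrate plus 25 µM ATP (final); medium: Tris/MgCl2 kinase buffer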
Starred values were filed as active, the others as inactive; i = inactive; u = inconclusive; x = not tested or not shown; + = active, no number. The list is not random: actives were taken first. Their share in the collection is about 0.99%.

SMILES | Rce1 inhib | STK33 kinase inh | GSK3A inh | AI-2 QS modul | DYRK1A inh | GSK3beta inhib
O=C(COC(=O)/C=C/c1cn(-c2ccccc2)nc1-c1ccc2c(c1)OCCO2)NC1CCS(=O)(=O)C1 (stereo not drawn) | + | 1 | 0 | 15 | 1 | 1
C=CCn1cc(-c2ccccc2)cc(C#N)c1=O | + | -1 | -1 | 0 | 6 | 3
CN(CC(=O)Nc1ccc(N2CCOCC2)cc1)C(=O)CCc1cc(C(C)(C)C)c(O)c(C(C)(C)C)c1 | x | -1 | -1 | x | -1 | x
COc1cc(/C=N/n2c(C3CCCCC3)n[nH]c2=S)ccc1O | i | 34* | 24 | 26 | 14 | -10
c1ccc(CNc2nc(-c3ccccc3)nc3ccccc23)cc1 | i | -1 | -4 | 1 | 6 | -4
CC(C)Oc1ccc(C(=O)OCC(=O)N2CCCc3ccccc32)cc1 | i | -1 | -3 | 24 | -8 | -4
Cc1ccc(NC(=O)CNCc2cccs2)cc1Br | i | -1 | -1 | -76* | 5 | 10
COc1ccc(C(=O)O/N=C(\N)c2ccccc2)cc1 | i | 26* | 32 | 2 | x | 1
O=C(O)C1Sc2[nH]c(=O)sc2C2c3ccc(O)cc3OC(=O)C12 (stereo not drawn) | + | 3 | 26 | 6 | 31 | 1
O=C(N/C(=C\c1ccco1)C(=O)N1CCCC(CO)C1)c1ccccc1 (stereo not drawn) | i | 0 | -3 | 22 | -1 | -2
O=c1[nH]c2c(s1)C(c1ccc(O)cc1)C1C3CCC(C3)C1S2 (stereo not drawn) | i | 0 | 75* | 12 | 6 | 3
CC1=CC2=NC(=O)CC(C)(C(=O)N(CC(=O)NC3CCCC3)Cc3ccccc3)N2C=C1 (stereo not drawn) | + | 0 | 0 | 4 | 6 | -2
Cc1oc(-c2ccc(Cl)cc2)nc1CS(=O)CC(=O)NCc1ccco1 (stereo not drawn) | + | 0 | -3 | x | -6 | -1
CCOC(=O)c1c(-c2ccccc2)oc2ccc(OCC(O)CNCCN(C)C)cc12 (stereo not drawn) | + | 3 | 13 | 16 | 1 | -4
N/C(=N/OC(=O)c1ccccc1Cl)c1ncc([N+](=O)[O-])s1 | i | -1 | 3 | -86* | 6 | -6
O=C(O)c1ccc(N/N=C/c2ccc(-c3cc(Cl)ccc3Cl)o2)cc1 | i | -1 | 1 | -80* | -9 | 2
COc1ccc(OC)c(S(=O)(=O)N2CCN(C(=O)c3cc(C4CC4)nn3-c3ccccc3)CC2)c1 | x | 12 | 28 | x | -2 | x
COC(=O)CSc1nc(N)c2c3c(sc2n1)C(c1ccccc1)SC(c1ccccc1)C3 (stereo not drawn) | + | -2 | 0 | 6 | x | 0
O=C(/C=C/c1ccccc1)NC(=S)NNC(=O)c1ccco1 | i | 0 | -3 | u | 0 | 4
CC(CCc1ccccc1)NC(=O)COC(=O)c1ccc(NC(=O)CC#N)cc1 (stereo not drawn) | i | -1 | -1 | -4 | 0 | 2
COc1ccc(CC(=O)Nc2cc(C)on2)cc1OC | i | -1 | 1 | -5 | -7 | -2
CCOc1ccc(N(Cc2ccc(OC)cc2)C(=O)c2ccco2)cc1 | + | 0 | x | 24 | 1 | 2
NC(=O)COc1ccc(/C=N\NC(=O)CC(=O)NCCc2ccccc2)cc1 | i | 0 | -3 | 8 | 1 | 3
CC(C)C(Cl)=NOC(=O)Nc1ccc(S(N)(=O)=O)cc1 | x | x | x | x | 0 | x
CCCc1cc(=O)n2[nH]c(C)c(-c3ccccc3)c2n1 | + | -2 | 0 | 3 | 7 | 3
SMILES | Rce1 inhib | STK33 kinase inh | GSK3A inh | AI-2 QS modul | DYRK1A inh | GSK3beta inhib
C/C(=N\Nc1cc(C)nc(-c2ccccc2O)n1)c1ccccc1 | i | 0 | -5 | 42 | -3 | -2
O=C(Nc1ccccc1)Nc1ncc([N+](=O)[O-])s1 | x | x | x | -86* | 14 | -17
COc1ccc(Cl)cc1C(=O)Nc1ccccc1N1CCCCC1 | i | -1 | 0 | 19 | -3 | 5
COc1ccc(Oc2coc3cc(OC(=O)c4cccs4)ccc3c2=O)cc1 | i | -1 | -1 | -58 | -6 | 5
COc1ccc(-c2cnnc(N/N=C/c3ccc(O)cc3)n2)cc1 | i | 0 | 4 | 20 | 34 | 1
O=C(COC(=O)/C=C/c1ccco1)Nc1cc(S(=O)(=O)N2CCOCC2)ccc1Cl | x | 0 | -1 | x | x | x
